Test results published in ChEMBL document CHEMBL1132168, “Cycloalkanecarboxylic esters derived from lysergol, dihydrolysergol-I, and elymoclavine as partial agonists and antagonists at rat 5-HT2A receptors: pharmacological evidence that the indolo[4,3-fg]quinoline system of the ergolines is responsible for high 5-HT2A receptor affinity” (J Med Chem, 1999).
“And” between values parts separate entries of the source, which are not always exact repeats. Equal values may be shown once.

Tests used:
[1] = target: T1, 5-hydroxytryptamine receptor 2A (Rattus norvegicus, UniProt P14842); assay: Blocking 5-HT2A receptor-mediated contractions of rat tail artery; assay type: functional, tissue-based; settings: read-out: pA2 (converted)
Outline: (§1)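 Endothelium-denuded rat ventral caudal artery segments (4–5 mm), isometric, resting force 5 mN. Segments were primed once with 5-HT 1 μM during 120 min equilibration. Prazosin 30 nM and cocaine 6 μM were present throughout. Two cumulative 5-HT curves were run 60 min apart, the second after 30–60 min with antagonist. pKP by Marano–Kaumann; pA2 by Schild or as apparent pA2. Mean ± SEM, n segments, ≥2 animals.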

[2] = Specificity towards 5-HT2A receptor to that of alpha-1 adrenoceptor.; assay type: functional
[3] = target: T2, Adrenergic receptor alpha-1 (Rattus norvegicus, UniProt P15823+P23944+P43140); assay: Ability to block alpha-1 adrenergic receptor-mediated contractions of rat aorta.; assay type: functional
T2 sequence (P15823 whole entry): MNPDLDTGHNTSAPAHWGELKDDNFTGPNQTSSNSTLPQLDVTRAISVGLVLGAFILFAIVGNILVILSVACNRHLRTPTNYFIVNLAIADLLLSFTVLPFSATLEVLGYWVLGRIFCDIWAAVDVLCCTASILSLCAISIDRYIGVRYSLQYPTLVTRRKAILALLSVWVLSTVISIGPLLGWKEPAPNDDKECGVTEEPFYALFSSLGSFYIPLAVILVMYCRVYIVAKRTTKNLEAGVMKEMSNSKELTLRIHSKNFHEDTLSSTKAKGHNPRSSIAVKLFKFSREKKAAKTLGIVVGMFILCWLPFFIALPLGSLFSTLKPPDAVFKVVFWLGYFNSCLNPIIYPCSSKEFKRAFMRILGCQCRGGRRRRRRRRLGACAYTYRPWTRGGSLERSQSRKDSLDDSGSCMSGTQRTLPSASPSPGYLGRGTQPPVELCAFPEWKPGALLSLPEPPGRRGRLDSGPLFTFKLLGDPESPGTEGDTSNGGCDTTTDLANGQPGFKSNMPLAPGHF
T2 sequence (P23944 whole entry): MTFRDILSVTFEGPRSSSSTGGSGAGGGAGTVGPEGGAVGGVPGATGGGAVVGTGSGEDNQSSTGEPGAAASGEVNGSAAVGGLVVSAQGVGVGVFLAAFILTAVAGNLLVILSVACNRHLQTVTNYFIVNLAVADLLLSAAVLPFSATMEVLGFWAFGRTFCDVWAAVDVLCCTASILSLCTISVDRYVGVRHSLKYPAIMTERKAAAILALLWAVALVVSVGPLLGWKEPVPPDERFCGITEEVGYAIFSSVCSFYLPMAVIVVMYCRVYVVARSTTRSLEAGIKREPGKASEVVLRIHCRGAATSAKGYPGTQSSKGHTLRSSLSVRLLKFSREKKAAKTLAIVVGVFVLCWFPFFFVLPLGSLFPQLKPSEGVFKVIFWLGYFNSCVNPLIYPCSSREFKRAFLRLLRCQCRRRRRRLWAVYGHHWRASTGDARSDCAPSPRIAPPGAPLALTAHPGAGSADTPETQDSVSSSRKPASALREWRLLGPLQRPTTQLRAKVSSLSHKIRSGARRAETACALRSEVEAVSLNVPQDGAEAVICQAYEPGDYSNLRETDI
T2 sequence (P43140 whole entry): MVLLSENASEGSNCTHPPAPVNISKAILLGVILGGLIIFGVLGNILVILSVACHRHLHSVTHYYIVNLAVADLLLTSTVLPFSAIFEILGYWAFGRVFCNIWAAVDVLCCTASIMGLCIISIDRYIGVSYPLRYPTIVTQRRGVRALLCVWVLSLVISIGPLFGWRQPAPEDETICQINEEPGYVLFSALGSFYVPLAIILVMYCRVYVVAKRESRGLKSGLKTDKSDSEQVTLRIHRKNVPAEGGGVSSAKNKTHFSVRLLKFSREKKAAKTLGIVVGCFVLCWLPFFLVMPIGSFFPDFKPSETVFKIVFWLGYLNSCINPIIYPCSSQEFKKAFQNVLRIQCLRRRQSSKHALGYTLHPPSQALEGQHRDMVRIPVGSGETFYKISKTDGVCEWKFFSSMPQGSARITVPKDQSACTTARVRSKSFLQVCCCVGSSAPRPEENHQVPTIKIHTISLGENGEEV
Outline: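 Endothelium-denuded rat thoracic aorta rings (4–6 mm) in modified Krebs-Henseleit, 37 °C, 95% O2/5% CO2, with (R,S)-propranolol 1 μM. Resting force 20 mN. During 140 min equilibration, rings were stimulated twice with (R)-phenylephrine 100 nM. Two cumulative phenylephrine contraction curves were run, without and then with antagonist added 30 min before.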

[4] = target: 5-hydroxytryptamine receptor 2A (Rattus norvegicus) (UniProt P14842); assay: Intrinsic activity towards 5-HT2A receptor of rat tail artery; assay type: functional, tissue-based
Outline: (§2)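 Endothelium-denuded rat caudal artery segments, resting force 5 mN, with prazosin 30 nM and cocaine 6 μM present. Two cumulative curves were run on each segment 60 min apart: first 5-HT, then the test agonist. pKP was taken from a Kenakin plot of equieffective 5-HT and agonist concentrations. Mean ± SEM from n segments, ≥2 animals.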

[5] = target: 5-hydroxytryptamine receptor 2A (Rattus norvegicus) (UniProt P14842); assay: Relative potency towards 5-HT2A receptor of rat tail artery; assay type: functional, tissue-based; outline: as §2
[6] = target: T1, 5-hydroxytryptamine receptor 2A; assay: Partial agonism at 5-HT2A receptor was evaluated in presence of ketanserin (3-10 nM) in isolated rat tail artery; assay type: functional, tissue-based; settings: read-out: pA2 (converted)
Outline: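 Rat caudal artery, endothelium removed, with prazosin 30 nM and cocaine 6 μM present. A 5-HT curve was followed after 60 min by a cumulative agonist curve, with ketanserin 3 nM added 30 min beforehand. The rightward shift was compared with that in control segments run without ketanserin.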

[7] = target: 5-hydroxytryptamine receptor 2A (Rattus norvegicus) (UniProt P14842); assay: Effectiveness in blocking 5-HT2A receptor-mediated contractions of rat tail artery; assay type: functional, tissue-based; outline: as §1

T1 sequence (P14842 whole entry): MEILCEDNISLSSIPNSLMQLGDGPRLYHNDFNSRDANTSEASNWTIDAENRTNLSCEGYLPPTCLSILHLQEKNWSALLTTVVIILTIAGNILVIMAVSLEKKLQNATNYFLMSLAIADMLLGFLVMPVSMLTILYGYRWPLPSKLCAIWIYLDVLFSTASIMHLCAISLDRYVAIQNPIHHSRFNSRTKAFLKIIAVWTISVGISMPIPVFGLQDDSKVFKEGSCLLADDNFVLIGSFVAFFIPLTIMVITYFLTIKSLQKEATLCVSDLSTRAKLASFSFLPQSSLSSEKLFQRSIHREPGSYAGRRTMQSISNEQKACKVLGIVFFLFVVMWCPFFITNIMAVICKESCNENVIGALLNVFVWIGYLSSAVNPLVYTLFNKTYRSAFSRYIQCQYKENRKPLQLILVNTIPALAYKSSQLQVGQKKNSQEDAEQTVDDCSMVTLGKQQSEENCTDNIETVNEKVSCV
Sequence of 5-hydroxytryptamine receptor 2A (Rattus norvegicus) (P14842 whole entry): as above

Row | SMILES | Kb [1] [nM] | Specificity [2] | pA2 [3] | Intrinsic activity [4] | Relative potency [5] [%] | Kb [6] [nM] | pKp [7]
1 | CC(C)n1cc2c3c(cccc31)[C@H]1C=C(COC(=O)C3CCCCCC3)CN(C)[C@@H]1C2.O=C(O)/C=C\C(=O)O | 17 | > 1860 | < 4.5 |  |  |  | 
2 | CC(C)n1cc2c3c(cccc31)[C@H]1C[C@@H](COC(=O)C3CCCC3)CN(C)[C@@H]1C2.O=C(O)/C=C\C(=O)O | 22.4 | 933 | 4.68 |  |  |  | 
3 | COC1CCC(C(=O)OCC2=C[C@@H]3c4cccc5[nH]cc(c45)C[C@H]3N(C)C2)CC1.O=C(O)/C=C\C(=O)O (some centres not stated) | 47.9 | 12 | 6.32 |  |  |  | 
4 | CN1C[C@H](COC(=O)C2CCCCCC2)C=C2c3cccc4[nH]cc(c34)C[C@H]21.O=C(O)/C=C\C(=O)O |  | 95 | 4.73 | 0.18 | 14 | 0.776 | 6.71 and 6.35
5 | CO[C@H]1CC[C@H](C(=O)OCC2=C[C@@H]3c4cccc5c4c(cn5C(C)C)C[C@H]3N(C)C2)CC1.O=C(O)/C=C\C(=O)O | 7.41 | 2880 | 4.67 |  |  |  | 
6 | CC(C)n1cc2c3c(cccc31)C1=C[C@@H](COC(=O)C3CCC3)CN(C)[C@@H]1C2.O=C(O)/C=C\C(=O)O | 6.03 | 2950 | 4.75 |  |  |  | 
7 | CO[C@H]1CC[C@H](C(=O)OCC2=C[C@@H]3c4cccc5[nH]cc(c45)C[C@H]3N(C)C2)CC1.O=C(O)/C=C\C(=O)O | 57.5 | 17 | 6 |  |  |  | 
8 | CC(C)n1cc2c3c(cccc31)[C@H]1C[C@@H](COC(=O)C3CCCCC3)CN(C)[C@@H]1C2.O=C(O)/C=C\C(=O)O | 72.4 | 355 | 4.59 |  |  |  | 
9 | CC(C)n1cc2c3c(cccc31)[C@H]1C[C@@H](COC(=O)C3CCCCCC3)CN(C)[C@@H]1C2.O=C(O)/C=C\C(=O)O | 89.1 | 186 | 4.78 |  |  |  | 
10 | CC(C)n1cc2c3c(cccc31)[C@H]1C=C(COC(=O)C3CCC3)CN(C)[C@@H]1C2.O=C(O)/C=C\C(=O)O | 9.33 | 2180 | 4.69 |  |  |  | 
11 | CN1C[C@H](COC(=O)C2CCC2)C=C2c3cccc4[nH]cc(c34)C[C@H]21.O=C(O)/C=C\C(=O)O |  | 174 | 5.52 | 0.13 | 185 | 0.741 | 7.76 and 7.36
12 | CC(C)n1cc2c3c(cccc31)[C@H]1C=C(COC(=O)C3CCCC3)CN(C)[C@@H]1C2.O=C(O)/C=C\C(=O)O | 8.91 | 1440 | 4.89 |  |  |  | 
13 | CN1C[C@H](COC(=O)C2CCCCC2)C[C@@H]2c3cccc4[nH]cc(c34)C[C@H]21.O=C(O)/C=C\C(=O)O |  | 52 | 5.62 |  |  |  | 7.34
14 | CN1CC(COC(=O)C2CCCCCC2)=C[C@@H]2c3cccc4[nH]cc(c34)C[C@H]21.O=C(O)/C=C\C(=O)O | 10.7 | 832 | 5.05 |  |  |  | 
15 | CC(C)n1cc2c3c(cccc31)C1=C[C@@H](COC(=O)C3CCCC3)CN(C)[C@@H]1C2.O=C(O)/C=C\C(=O)O | 5.62 | 4790 | 4.57 |  |  |  | 
16 | CN1C[C@H](COC(=O)C2CCC2)C[C@@H]2c3cccc4[nH]cc(c34)C[C@H]21.O=C(O)/C=C\C(=O)O |  | 5 | 6.59 |  |  |  | 7.3

Row | SMILES | Kb [1] [nM] | Specificity [2] | pA2 [3] | Intrinsic activity [4] | Relative potency [5] [%] | Kb [6] [nM] | pKp [7]
17 | CN1C[C@H](COC(=O)C2CC2)C=C2c3cccc4[nH]cc(c34)C[C@H]21.O=C(O)/C=C\C(=O)O |  | 55 | 6.66 | 0.21 | 331 | 0.741 | 
18 | CN1C[C@H](COC(=O)C2CCCC2)C[C@@H]2c3cccc4[nH]cc(c34)C[C@H]21.O=C(O)/C=C\C(=O)O |  | 35 | 5.95 |  |  |  | 7.5
19 | COC1CCC(C(=O)OCC2=C[C@@H]3c4cccc5c4c(cn5C(C)C)C[C@H]3N(C)C2)CC1.O=C(O)/C=C\C(=O)O (some centres not stated) | 11.5 | 1260 | 4.84 |  |  |  | 
20 | CC(C)n1cc2c3c(cccc31)C1=C[C@@H](COC(=O)C3CC3)CN(C)[C@@H]1C2.O=C(O)/C=C\C(=O)O | 1.82 | 4570 | 5.08 |  |  |  | 
21 | CN1CC(COC(=O)C2CCCC2)=C[C@@H]2c3cccc4[nH]cc(c34)C[C@H]21.O=C(O)/C=C\C(=O)O | 49 | 21 | 5.99 |  |  |  | 
22 | CC(C)n1cc2c3c(cccc31)C1=C[C@@H](COC(=O)C3CCCCC3)CN(C)[C@@H]1C2.O=C(O)/C=C\C(=O)O | 12 | 1410 | 4.77 |  |  |  | 
23 | CN1C[C@H](COC(=O)C2CC2)C[C@@H]2c3cccc4[nH]cc(c34)C[C@H]21.O=C(O)/C=C\C(=O)O |  | 3 | 7.2 |  |  |  | 7.67
24 | CN1C[C@H](CO)C=C2c3cccc4[nH]cc(c34)C[C@H]21 |  |  |  | 0.18 | 74 | 0.794 | 6.88
25 | CN1C[C@H](COC(=O)C2CCCCCC2)C[C@@H]2c3cccc4[nH]cc(c34)C[C@H]21.O=C(O)/C=C\C(=O)O |  | 174 | 4.86 |  |  |  | 7.1
26 | CC1=C[C@@H]2c3cccc4c3c(cn4C(C)C)C[C@H]2N(C)C1.O=C(O)/C=C\C(=O)O | 1.45 | 316 | 6.34 |  |  |  | 
27 | CC(C)n1cc2c3c(cccc31)[C@H]1C[C@@H](C)CN(C)[C@@H]1C2.O=C(O)/C=C\C(=O)O | 3.16 | 63 | 6.7 |  |  |  | 
28 | CN1CC(COC(=O)C2CCC2)=C[C@@H]2c3cccc4[nH]cc(c34)C[C@H]21.O=C(O)/C=C\C(=O)O | 77.6 | 5 | 6.42 |  |  |  | 
29 | CN1CC(COC(=O)C2CCCCC2)=C[C@@H]2c3cccc4[nH]cc(c34)C[C@H]21.O=C(O)/C=C\C(=O)O | 39.8 | 32 | 5.89 |  |  |  | 
30 | CC(C)n1cc2c3c(cccc31)[C@H]1C=C(COC(=O)C3CCCCC3)CN(C)[C@@H]1C2.O=C(O)/C=C\C(=O)O | 15.8 | 1410 | 4.65 |  |  |  | 
31 | CC(C)n1cc2c3c(cccc31)[C@H]1C[C@@H](COC(=O)C3CCC3)CN(C)[C@@H]1C2.O=C(O)/C=C\C(=O)O | 8.71 | 2950 | 4.59 |  |  |  | 
